From ChEMBL document CHEMBL4184153, “Optimization of a series of heterocycles as survival motor neuron gene transcription enhancers” (Bioorg Med Chem Lett, 2017)
≈ marks a conversion by molar mass, not a printed value. Calls of active or inactive are those of the source. The rule behind the calls is not given here.

Key:
[1] = Aqueous solubility of the compound at pH 7.4; type: physicochemical; conditions: aqueous medium
[2] = test system: HEK293; assay: Activation of SMN2 gene (unknown origin) transcription in HEK293 cells expressing SMN2-luc assessed as increase in SMN2 mRNA level at 0.1 to 50 uM after 24 hrs by luciferase reporter gene assay relative to control; type: cell-based
How it was run: (§1)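 Luciferase reporter read-out of SMN2 expression; compounds tested at various concentrations (0.1 – 50 μM) against 0.1% DMSO controls. Dose-response curves fitted to give EC50 and percent maximum increase in SMN2 expression; values mean ± S.E.M.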

[3] = Activation of SMN2 gene (unknown origin) transcription in HEK293 cells expressing SMN2-luc assessed as increase in SMN2 mRNA level after 24 hrs by luciferase reporter gene assay; type: cell-based; conditions: HEK293, 24 h; how it was run: as §1
[4] = organism: Homo sapiens; assay: Increase in SMN2 mRNA expression in SMA derived human fibroblasts assessed as increase in SMN protein level
[5] = Half life in mouse microsomes; type: ADME, Microsome
[6] = test system: HEK293; assay: Activation of SMN2 gene (unknown origin) transcription in HEK293 cells expressing SMN2-luc assessed as increase in SMN2 mRNA level after 24 hrs by qRT-PCR analysis; type: cell-based
[7] = organism: Homo sapiens; assay: Increase in SMN2 mRNA expression in SMA derived human fibroblasts assessed as increase in SMN protein aggregates (Gems)
[8] = test system: HEK293; assay: Activation of SMN1 gene (unknown origin) transcription in HEK293 cells assessed as increase in SMN1 exon 7 transcript level after 24 hrs by qRT-PCR analysis; type: cell-based
[9] = test system: Mus musculus; assay: Increase in life span of SMNdelta7 SMA mouse model assessed as median survival days at 20 mg/kg, ip, administered once daily beginning at PND2 (reference value: 6 days)
[10] = target: Survival motor neuron protein (Homo sapiens, UniProt Q16637); assay: Stabilization of human SMN protein expressed in HEK293 cells expressing SMN2 promoter after 24 hrs by luciferase reporter gene assay; type: cell-based
Survival motor neuron protein, sequence (Q16637 whole entry): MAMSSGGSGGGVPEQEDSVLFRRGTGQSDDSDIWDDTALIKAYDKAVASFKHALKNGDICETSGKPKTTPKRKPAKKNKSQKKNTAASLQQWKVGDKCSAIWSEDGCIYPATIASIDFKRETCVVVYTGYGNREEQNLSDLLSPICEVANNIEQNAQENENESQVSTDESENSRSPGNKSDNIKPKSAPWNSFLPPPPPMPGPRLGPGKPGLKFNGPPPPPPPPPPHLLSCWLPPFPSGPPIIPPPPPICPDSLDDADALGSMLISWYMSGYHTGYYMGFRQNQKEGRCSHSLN

Row | Structure (SMILES) | Emax [2] | EC50 [3] | Activity [2] | further results
1 | COc1cc2c(c(OC)c1OC)C(c1cc(Br)ccc1F)CC(=O)N2 (stereo not given) | 186% | 8.3 µM |  | solubility [1]: < 1 µM
2 | COc1cc2c(c(OC)c1OC)C(c1ccc(Cl)c(Cl)c1)CC(=O)N2 (stereo not given) |  |  | inactive | 
3 | COc1cc2c(c(OC)c1OC)C(c1cc(C(N)=O)ccc1F)CC(=O)N2 (stereo not given) |  |  | inactive | 
4 | COc1cc2c(c(OC)c1OC)C(c1cc(Br)ccc1F)CC(=O)N2C (stereo not given) |  |  | inactive | 
5 | COc1ccccc1C1NC(=O)Nc2cc(OC)c(OC)c(OC)c21 (stereo not given) |  |  | inactive | 
6 | COc1cc2c(c(OC)c1OC)C(c1cc(Cl)ccc1F)OCC(=O)N2C (stereo not given) |  |  | inactive | 
7 | COc1ccc2c(c1OC)C(c1cc(Br)ccc1F)CC(=O)N2 (stereo not given) |  |  | inactive | 
8 | COc1cc2c(c(OC)c1OC)C(c1cc(F)ccc1F)NC(=O)N2 (stereo not given) | 100% | 17 µM |  | 
9 | COc1ccc(Cl)cc1C1NC(=O)Nc2cc(OC)c(OC)c(OC)c21 (stereo not given) | 225% | 3.6 µM |  | 
10 | COc1cc2c(c(OC)c1OC)C(c1cc(F)ccc1F)CC(=O)N2 (stereo not given) |  |  | inactive | 
11 | COc1cc2c(c(OC)c1OC)C(c1ccccc1Cl)NC(=O)N2 (stereo not given) |  |  | inactive | 
12 | COc1cc2c(c(OC)c1OC)C(c1cc(Cl)ccc1F)NC(=O)N2 (racemic) | 263% | 4.1 µM |  | fold change (FC) [4]: 2; half-life [5]: 20 min; Activity [6]: Active; solubility [1]: 91 µM (≈ 33.4 µg/mL); fold change (FC) [7]: 2; Activity [8]: Active; median survival [9]: 15 days
13 | COc1cc2c(c(OC)c1OC)C(c1cc(C#N)ccc1F)CC(=O)N2 (stereo not given) |  |  | inactive | 
14 | COc1cc2c(c(OC)c1OC)C(c1ccc(Cl)cc1F)NC(=O)N2 (stereo not given) | 150% | 6.3 µM |  | 
15 | COc1cc2[nH]c(=O)nc(-c3cc(Cl)ccc3F)c2c(OC)c1OC |  |  | inactive | 
16 | COc1cc2c(c(OC)c1OC)C(C)(c1cc(Cl)ccc1F)OCC(=O)N2 (stereo not given) |  |  | inactive | 
17 | COc1cc2c(c(OC)c1OC)C(c1ccccc1F)CC(=O)N2 (stereo not given) |  |  | inactive | 
18 | COc1cc2c(c(OC)c1)C(c1cc(Br)ccc1F)CC(=O)N2 (stereo not given) |  |  | inactive | 
19 | COc1cc2c(c(OC)c1OC)C(c1ccccc1F)N(C)C(=O)N2 (stereo not given) | 100 to 180% | 6 to 10 µM |  | 
20 | COc1cc2c(c(OC)c1OC)C(c1cc(C#N)ccc1F)NC(=O)N2 (stereo not given) |  |  | inactive | 
21 | COc1cc2c(c(OC)c1OC)C(c1cccc(F)c1)NC(=O)N2 (stereo not given) | 150% | 25 µM |  | 

Row | Structure (SMILES) | Emax [2] | EC50 [3] | Activity [2] | further results
22 | COc1cc2c(c(OC)c1OC)C(c1ccc(Cl)cc1)NC(=O)N2 (stereo not given) | 150% | 6.6 µM |  | 
23 | COc1cc2c(c(OC)c1OC)C(c1cc(Cl)ccc1F)CC(=O)N2 (stereo not given) | 150% | 12 µM |  | 
24 | COc1cc2c(c(OC)c1OC)C(c1cc(Cl)ccc1F)OCC(=O)N2 (stereo not given) | 150% | 5.9 µM |  | half-life [5]: 3 min; solubility [1]: 58 µM (≈ 22.1 µg/mL)
25 | COc1cc2c(c(OC)c1OC)C(c1cccc(Cl)c1Cl)CC(=O)N2 (stereo not given) |  |  | inactive | 
26 | COc1cc2c(c(OC)c1OC)C(c1ccc(F)c(F)c1)CC(=O)N2 (stereo not given) |  |  | inactive | 
27 | COc1cc2c(c(OC)c1OC)C(c1ccc(F)cc1)NC(=O)N2 (stereo not given) | 150% | 14 µM |  | 
28 | COc1cc2c(c(OC)c1OC)C(c1cc(Cl)ccc1F)OC(=O)N2 (stereo not given) | 125% |  |  | 
29 | CCCN1C(=O)Nc2cc(OC)c(OC)c(OC)c2C1c1cccc(Cl)c1 (stereo not given) | 100% | 5.2 µM |  | 
30 | COc1cc2c(c(OC)c1OC)C(c1cc(C)ccc1F)NC(=O)N2 (stereo not given) | 125% | 4.3 µM |  | 
31 | COc1cc2c(c(OC)c1OC)C(c1cc(Br)ccc1F)C(C)C(=O)N2 (mixture of isomers) |  |  | inactive | 
32 | COc1ccc(F)c(C2NC(=O)Nc3cc(OC)c(OC)c(OC)c32)c1 (stereo not given) |  |  | inactive | 
33 | COc1cc(Cl)ccc1C1NC(=O)Nc2cc(OC)c(OC)c(OC)c21 (stereo not given) | 200% | 7.8 µM |  | 
34 | COc1cccc(C2NC(=O)Nc3cc(OC)c(OC)c(OC)c32)c1 (stereo not given) | 100% | 18 µM |  | 
35 | COc1cc2c(c(OC)c1OC)C(c1cccc(Br)c1)CC(=O)N2 (stereo not given) |  |  | inactive | 
36 | COc1cc2c(c(OC)c1OC)C(c1cc(Cl)ccc1F)=NCC(=O)N2 | 125% | 8.4 µM |  | 
37 | COc1ccc(C2NC(=O)Nc3cc(OC)c(OC)c(OC)c32)cc1 (stereo not given) |  |  | inactive | 
38 | COc1cc2c(c(OC)c1OC)C(c1cc([N+](=O)[O-])ccc1F)CC(=O)N2 (stereo not given) |  |  | inactive | 
39 | COc1cc2c(c(OC)c1OC)C(c1cc(Cl)ccc1F)OC(C)C(=O)N2 (mixture of isomers) | 125% | 2.6 µM |  | 
40 | COc1cc2c(c(OC)c1OC)C(c1cc(-c3ccccc3)ccc1F)NC(=O)N2 (stereo not given) |  |  | inactive | 
41 | CC(C)c1cc(C(=O)Nc2ccc(F)c(Cl)c2)no1 | 242% |  |  | EC50 [10]: 1.8 µM
42 | COc1cc2c(c(OC)c1OC)C(c1ccc(Cl)cc1Cl)CC(=O)N2 (stereo not given) |  |  | inactive | 
